Values after ≈ are worked out from the molar mass of the structure shown.
Test system: not listed separately
Assay: Volume of distribution at steady state in rat at […]
Type: ADME, organism-based
Conditions: in vivo
How it was run: (§1)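 Mouse and rat PK: single 1 mg/kg iv dose given in 100% DMSO, and 10 mg/kg po dose given in 1% Tween 80, 2% HPMC, 97% water.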

Row | SMILES | Vdss [L/kg]
1 | C=CC(=O)N1CC(NC(=O)Cn2c(C3CC3)c(C(=O)N3CCc4c(cccc4OC)C3)c3cc(Cl)cc(C)c32)C1 | 2.6

Test system: not listed separately
Assay: Half-life in mouse at 10 mg/kg, po
Type: ADME, organism-based
Conditions: in vivo
How it was run: as §1

Row | SMILES | half-life [h]
2 | C=CC(=O)N1CC(NC(=O)Cn2c(C3CC3)c(C(=O)N3CCc4c(cccc4OC)C3)c3cc(Cl)cc(C)c32)C1 | 0.9

Test system: GTPase KRas (Homo sapiens), P01116 [G12C]
Sequence (P01116 whole entry G12C): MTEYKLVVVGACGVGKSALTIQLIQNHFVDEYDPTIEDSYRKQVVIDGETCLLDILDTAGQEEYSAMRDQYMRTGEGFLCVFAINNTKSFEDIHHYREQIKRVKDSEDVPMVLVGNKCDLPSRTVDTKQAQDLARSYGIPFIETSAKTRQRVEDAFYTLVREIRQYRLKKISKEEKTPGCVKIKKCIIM
Assay: Inhibition of KRAS G12C mutant (unknown origin) at 10 uM incubated for 0.02 hrs in presence of GDP by rapidfire mass spectrometry analysis relative to control
Conditions: not given
How it was run: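 Intact-protein mass spectrometry of covalent adduct formation at Cys12 of GDP-bound KRASG12C. Test compound at 10 μM, with read-outs at 0.02, 0.2, 2 and 20 h. Values are the relative % of protein bound, measured directly under pseudo-first-order conditions. Earlier incubations in the paper used 2 μM protein.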

Row | SMILES | inhibition [%]
3 | C=CC(=O)N1CC(NC(=O)Cn2cc(C(=O)N3CCc4ccccc4C3)c3cc(Br)ccc32)C1 | 0
4 | C=CC(=O)N1CC(NC(=O)Cn2c(C3CC3)c(C(=O)N3CCc4c(cccc4OC)C3)c3cc(Cl)cc(C)c32)C1 | 69

Test system: not listed separately
Assay: Intrinsic clearance in human liver microsomes at 1 uM measured after 30 mins in presence of NADPH by LC-MS analysis
Type: ADME, Microsome
Conditions: read-out: CLH

Row | SMILES | microsomal CLint at 1 µM [µL/min/mg]
5 | C=CC(=O)N1CC(NC(=O)Cn2c(C3CC3)c(C(=O)N3CCc4c(cccc4OC)C3)c3cc(Cl)cc(C)c32)C1 | 161

Test system: not listed separately
Assay: Plasma protein binding in rat assessed as unbound fraction at 5 uM by ultracentrifugation method
Type: ADME, cell-free
Conditions: not given
How it was run: (§2)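 Plasma protein binding measured by ultracentrifugation, compound at 5 μM.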

Row | SMILES | fraction unbound at 5 µM
6 | C=CC(=O)N1CC(NC(=O)Cn2c(C3CC3)c(C(=O)N3CCc4c(cccc4OC)C3)c3cc(Cl)cc(C)c32)C1 | 0.02

Test system: not listed separately
Assay: Plasma protein binding in mouse assessed as unbound fraction at 5 uM by ultracentrifugation method
Type: ADME, cell-free
Conditions: not given
How it was run: as §2

Row | SMILES | fraction unbound at 5 µM
7 | C=CC(=O)N1CC(NC(=O)Cn2c(C3CC3)c(C(=O)N3CCc4c(cccc4OC)C3)c3cc(Cl)cc(C)c32)C1 | 0.02

Test system: not listed separately
Assay: Solubility of compound in FASIIF measured after 72 hrs by HPLC
Type: physicochemical
Conditions: FaSSIF
How it was run: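 Solubility in fasted-state simulated intestinal fluid, measured by HPLC after equilibration at room temperature for 72 h.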

Row | SMILES | solubility at 72 h [µM]
8 | C=CC(=O)N1CC(NC(=O)Cn2c(C3CC3)c(C(=O)N3CCc4c(cccc4OC)C3)c3cc(Cl)cc(C)c32)C1 | 252 (≈ 141 µg/mL)

Test system: not listed separately
Assay: Half-life in rat at 10 mg/kg, po
Type: ADME, organism-based
Conditions: in vivo
How it was run: as §1

Row | SMILES | half-life [h]
9 | C=CC(=O)N1CC(NC(=O)Cn2c(C3CC3)c(C(=O)N3CCc4c(cccc4OC)C3)c3cc(Cl)cc(C)c32)C1 | 0.7

Test system: not listed separately
Assay: Oral bioavailability in rat at 10 mg/kg
Type: ADME, organism-based
Conditions: in vivo
How it was run: as §1

Row | SMILES | bioavailability [%]
10 | C=CC(=O)N1CC(NC(=O)Cn2c(C3CC3)c(C(=O)N3CCc4c(cccc4OC)C3)c3cc(Cl)cc(C)c32)C1 | < 1

Test system: GTPase KRas (Homo sapiens), P01116 [G12C]
Assay: Inhibition of KRAS G12C mutant (unknown origin) assessed as pseudo first order rate constant incubated for 0.02 to 20 hrs in presence of GDP by rapidfire mass spectrometry analysis
Conditions: not given
How it was run: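 GDP-bound KRASG12C (2 μM) with 10 μM compound. Intact-protein MS measures covalent adduct at Cys12 after 0.02, 0.2, 2 and 20 h. Conversions between 10% and 90% are converted to kobs/[I] (M–1 s–1) under pseudo-first-order kinetics.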

Row | SMILES | K [M⁻¹ s⁻¹]
11 | C=CC(=O)N1CC(NC(=O)Cn2cc(C(=O)N3CCc4ccccc4C3)c3cc(Br)ccc32)C1 | 308
12 | C=CC(=O)N1CC(NC(=O)Cn2c(C3CC3)c(C(=O)N3CCc4c(cccc4OC)C3)c3cc(Cl)cc(C)c32)C1 | 2640

Test system: not listed separately
Assay: Hepatic intrinsic clearance in human hepatocytes assessed per 10^6 cells at 0.5 uM after 60 mins
Type: ADME, cell-based, Hepatocyte
Conditions: read-out: CLH
How it was run: (§3)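 Intrinsic clearance in mouse, rat or human hepatocytes. Compound at 0.5 μM, 0.5 million cells/mL, incubated 60 min.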

Row | SMILES | hepatocyte CLint at 0.5 µM [µL/min/1e6 cells]
13 | C=CC(=O)N1CC(NC(=O)Cn2c(C3CC3)c(C(=O)N3CCc4c(cccc4OC)C3)c3cc(Cl)cc(C)c32)C1 | 53

Test system: not listed separately
Assay: Half life of compound in phosphate buffer at pH 7.4 in presence of GSH by LC/MS analysis
Type: physicochemical
Conditions: phosphate buffer with GSH
How it was run: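 Intrinsic thiol reactivity toward 5 mM glutathione. Half-life is taken from the rate at which parent compound disappears.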

Row | SMILES | half-life [h]
14 | C=CC(=O)N1CC(NC(=O)Cn2cc(C(=O)N3CCc4ccccc4C3)c3cc(Br)ccc32)C1 | 1.67
15 | C=CC(=O)N1CC(NC(=O)Cn2c(C3CC3)c(C(=O)N3CCc4c(cccc4OC)C3)c3cc(Cl)cc(C)c32)C1 | 1.33

Test system: A549
Assay: Cytotoxicity against human A549 cells assessed as reduction in cell viability measured after 72 hrs by Celltiter-Glo luminescent cell viability assay
Type: functional, cell-based
Conditions: A549, 72 h
How it was run: (§4)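 Cell viability in MIA PaCa-2 (KRAS p.G12C) or A549 (KRAS p.G12S) cells, read by CellTiter-Glo luminescence.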

Row | SMILES | IC50 [µM]
16 | C=CC(=O)N1CC(NC(=O)Cn2c(C3CC3)c(C(=O)N3CCc4c(cccc4OC)C3)c3cc(Cl)cc(C)c32)C1 | 9.33

Test system: not listed separately
Assay: Volume of distribution at steady state in mouse at […]
Type: ADME, organism-based
Conditions: in vivo
How it was run: as §1

Row | SMILES | Vdss [L/kg]
17 | C=CC(=O)N1CC(NC(=O)Cn2c(C3CC3)c(C(=O)N3CCc4c(cccc4OC)C3)c3cc(Cl)cc(C)c32)C1 | 2.9

Test system: GTPase KRas (Homo sapiens), P01116 [G12C]
Assay: Inhibition of KRAS G12C mutant (unknown origin) at 10 uM incubated for 2 hrs in presence of GDP by rapidfire mass spectrometry analysis relative to control
Conditions: not given
How it was run: (§5)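 GDP-bound KRASG12C (2 μM) incubated with 10 μM compound. Intact-protein mass spectrometry quantifies relative % covalent adduct at Cys12 at the stated time point.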

Row | SMILES | inhibition [%]
18 | C=CC(=O)N1CC(NC(=O)Cn2cc(C(=O)N3CCc4ccccc4C3)c3cc(Br)ccc32)C1 | 100
19 | C=CC(=O)N1CC(NC(=O)Cn2c(C3CC3)c(C(=O)N3CCc4c(cccc4OC)C3)c3cc(Cl)cc(C)c32)C1 | 100

Test system: not listed separately
Assay: Clearance in mouse at […]
Type: ADME, organism-based
Conditions: in vivo
How it was run: as §1

Row | SMILES | CL/F [mL/min/kg]
20 | C=CC(=O)N1CC(NC(=O)Cn2c(C3CC3)c(C(=O)N3CCc4c(cccc4OC)C3)c3cc(Cl)cc(C)c32)C1 | 107

Test system: not listed separately
Assay: Oral bioavailability in mouse at 10 mg/kg
Type: ADME, organism-based
Conditions: in vivo
How it was run: as §1

Row | SMILES | bioavailability [%]
21 | C=CC(=O)N1CC(NC(=O)Cn2c(C3CC3)c(C(=O)N3CCc4c(cccc4OC)C3)c3cc(Cl)cc(C)c32)C1 | 8

Test system: not listed separately
Assay: Plasma protein binding in human assessed as unbound fraction at 5 uM by ultracentrifugation method
Type: ADME, cell-free
Conditions: not given
How it was run: as §2

Row | SMILES | fraction unbound at 5 µM
22 | C=CC(=O)N1CC(NC(=O)Cn2c(C3CC3)c(C(=O)N3CCc4c(cccc4OC)C3)c3cc(Cl)cc(C)c32)C1 | 0.04

Test system: MIA PaCa-2
Assay: Cytotoxicity against human MIAPaCa2 cells assessed as reduction in cell viability measured after 72 hrs by Celltiter-Glo luminescent cell viability assay
Type: functional, cell-based
Conditions: MIA PaCa-2, 72 h
How it was run: as §4

Row | SMILES | IC50 [µM]
23 | C=CC(=O)N1CC(NC(=O)Cn2c(C3CC3)c(C(=O)N3CCc4c(cccc4OC)C3)c3cc(Cl)cc(C)c32)C1 | 0.067

Test system: GTPase KRas (Homo sapiens), P01116 [G12C]
Assay: Inhibition of KRAS G12C mutant (unknown origin) at 10 uM incubated for 20 hrs in presence of GDP by rapidfire mass spectrometry analysis relative to control
Conditions: not given
How it was run: as §5

Row | SMILES | inhibition [%]
24 | C=CC(=O)N1CC(NC(=O)Cn2cc(C(=O)N3CCc4ccccc4C3)c3cc(Br)ccc32)C1 | 100
25 | C=CC(=O)N1CC(NC(=O)Cn2c(C3CC3)c(C(=O)N3CCc4c(cccc4OC)C3)c3cc(Cl)cc(C)c32)C1 | 100

Test system: not listed separately
Assay: Hepatic intrinsic clearance in mouse hepatocytes assessed per 10^6 cells at 0.5 uM after 60 mins
Type: ADME, cell-based, Hepatocyte
Conditions: read-out: CLH
How it was run: as §3

Row | SMILES | hepatocyte CLint at 0.5 µM [µL/min/1e6 cells]
26 | C=CC(=O)N1CC(NC(=O)Cn2c(C3CC3)c(C(=O)N3CCc4c(cccc4OC)C3)c3cc(Cl)cc(C)c32)C1 | 228

Test system: not listed separately
Assay: Clearance in rat at […]
Type: ADME, organism-based
Conditions: in vivo
How it was run: as §1

Row | SMILES | CL/F [mL/min/kg]
27 | C=CC(=O)N1CC(NC(=O)Cn2c(C3CC3)c(C(=O)N3CCc4c(cccc4OC)C3)c3cc(Cl)cc(C)c32)C1 | 65

Test system: not listed separately
Assay: Hepatic intrinsic clearance in rat hepatocytes assessed per 10^6 cells at 0.5 uM after 60 mins
Type: ADME, cell-based, Hepatocyte
Conditions: read-out: CLH
How it was run: as §3

Row | SMILES | hepatocyte CLint at 0.5 µM [µL/min/1e6 cells]
28 | C=CC(=O)N1CC(NC(=O)Cn2c(C3CC3)c(C(=O)N3CCc4c(cccc4OC)C3)c3cc(Cl)cc(C)c32)C1 | 293

Test system: not listed separately
Assay: Intrinsic clearance in mouse liver microsomes at 1 uM measured after 30 mins in presence of NADPH by LC-MS analysis
Type: ADME, Microsome
Conditions: read-out: CLH

Row | SMILES | microsomal CLint at 1 µM [µL/min/mg]
29 | C=CC(=O)N1CC(NC(=O)Cn2c(C3CC3)c(C(=O)N3CCc4c(cccc4OC)C3)c3cc(Cl)cc(C)c32)C1 | 708

Test system: GTPase KRas (Homo sapiens), P01116 [G12C]
Assay: Inhibition of KRAS G12C mutant (unknown origin) at 10 uM incubated for 0.2 hrs in presence of GDP by rapidfire mass spectrometry analysis relative to control
Conditions: not given
How it was run: as §5

Row | SMILES | inhibition [%]
30 | C=CC(=O)N1CC(NC(=O)Cn2cc(C(=O)N3CCc4ccccc4C3)c3cc(Br)ccc32)C1 | 100
31 | C=CC(=O)N1CC(NC(=O)Cn2c(C3CC3)c(C(=O)N3CCc4c(cccc4OC)C3)c3cc(Cl)cc(C)c32)C1 | 94

Test system: not listed separately
Assay: Intrinsic clearance in rat liver microsomes at 1 uM measured after 30 mins in presence of NADPH by LC-MS analysis
Type: ADME, Microsome
Conditions: read-out: CLH

Row | SMILES | microsomal CLint at 1 µM [µL/min/mg]
32 | C=CC(=O)N1CC(NC(=O)Cn2c(C3CC3)c(C(=O)N3CCc4c(cccc4OC)C3)c3cc(Cl)cc(C)c32)C1 | 197
